Assay [1] concerns the target T1, Glycogen phosphorylase, muscle form (Oryctolagus cuniculus, UniProt P00489).
T1 sequence (P00489 whole entry): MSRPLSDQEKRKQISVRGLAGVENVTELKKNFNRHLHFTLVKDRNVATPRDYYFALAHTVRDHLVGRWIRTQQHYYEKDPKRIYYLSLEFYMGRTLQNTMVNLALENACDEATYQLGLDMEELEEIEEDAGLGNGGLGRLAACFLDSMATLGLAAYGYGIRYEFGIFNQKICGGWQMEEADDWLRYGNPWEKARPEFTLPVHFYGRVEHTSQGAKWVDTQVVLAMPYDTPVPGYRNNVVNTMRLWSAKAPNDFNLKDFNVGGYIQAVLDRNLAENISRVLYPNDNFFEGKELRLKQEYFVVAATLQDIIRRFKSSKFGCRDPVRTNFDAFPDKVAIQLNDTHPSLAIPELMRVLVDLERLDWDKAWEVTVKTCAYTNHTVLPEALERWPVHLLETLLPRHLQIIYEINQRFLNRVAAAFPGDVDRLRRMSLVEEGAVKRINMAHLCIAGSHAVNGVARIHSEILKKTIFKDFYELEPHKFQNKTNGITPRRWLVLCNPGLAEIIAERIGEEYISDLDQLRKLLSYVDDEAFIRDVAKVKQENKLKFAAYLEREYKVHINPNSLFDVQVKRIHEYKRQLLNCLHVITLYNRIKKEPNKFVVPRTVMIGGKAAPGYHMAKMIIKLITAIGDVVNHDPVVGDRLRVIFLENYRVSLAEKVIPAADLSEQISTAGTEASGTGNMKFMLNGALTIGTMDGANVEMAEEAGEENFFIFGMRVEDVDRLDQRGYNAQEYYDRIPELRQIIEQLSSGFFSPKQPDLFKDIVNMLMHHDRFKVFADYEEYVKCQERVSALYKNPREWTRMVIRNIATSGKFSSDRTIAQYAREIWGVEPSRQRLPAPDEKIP
In words: Inhibition of rabbit muscle glycogen phosphorylase-b assessed as release of inorganic phosphate using glucose-1-phosphate as substrate in presence of AMP and glycogen by spectrophotometric method. An outline of the steps: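 GPb was purified from rabbit skeletal muscle and used at 3 μg/mL at 30 °C, synthesis direction. Medium was 30 mM imidazole/HCl pH 6.8, 60 mM KCl, 0.6 mM EDTA, 0.6 mM DTT, 0.2% w/v glycogen and 1 mM AMP, with Glc-1-P and inhibitor varied. Initial rates came from pseudo-first-order constants of spectrophotometric phosphate release at five time points, fitted by non-linear regression.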

The target in assay [2] is T1, Glycogen phosphorylase, muscle form. In words: Inhibition of rabbit muscle glycogen phosphorylase-a assessed as release of inorganic phosphate using glucose-1-phosphate as substrate in presence of glycogen by spectrophotometric method. An outline of the steps:
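Rabbit muscle GPa was made by phosphorylating purified rabbit skeletal muscle GPb and used at 3 μg/mL, without AMP. Buffer was 30 mM imidazole/HCl pH 6.8 with 60 mM KCl, 0.6 mM EDTA, 0.6 mM DTT and 0.2% w/v glycogen, with varied Glc-1-P and inhibitor, at 30 °C. Phosphate release was measured spectrophotometrically at five intervals, and data were fitted non-linearly.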

The target of assay [3] is T2, Glycogen phosphorylase, liver form (Homo sapiens, UniProt P06737).
T2 sequence (P06737 whole entry): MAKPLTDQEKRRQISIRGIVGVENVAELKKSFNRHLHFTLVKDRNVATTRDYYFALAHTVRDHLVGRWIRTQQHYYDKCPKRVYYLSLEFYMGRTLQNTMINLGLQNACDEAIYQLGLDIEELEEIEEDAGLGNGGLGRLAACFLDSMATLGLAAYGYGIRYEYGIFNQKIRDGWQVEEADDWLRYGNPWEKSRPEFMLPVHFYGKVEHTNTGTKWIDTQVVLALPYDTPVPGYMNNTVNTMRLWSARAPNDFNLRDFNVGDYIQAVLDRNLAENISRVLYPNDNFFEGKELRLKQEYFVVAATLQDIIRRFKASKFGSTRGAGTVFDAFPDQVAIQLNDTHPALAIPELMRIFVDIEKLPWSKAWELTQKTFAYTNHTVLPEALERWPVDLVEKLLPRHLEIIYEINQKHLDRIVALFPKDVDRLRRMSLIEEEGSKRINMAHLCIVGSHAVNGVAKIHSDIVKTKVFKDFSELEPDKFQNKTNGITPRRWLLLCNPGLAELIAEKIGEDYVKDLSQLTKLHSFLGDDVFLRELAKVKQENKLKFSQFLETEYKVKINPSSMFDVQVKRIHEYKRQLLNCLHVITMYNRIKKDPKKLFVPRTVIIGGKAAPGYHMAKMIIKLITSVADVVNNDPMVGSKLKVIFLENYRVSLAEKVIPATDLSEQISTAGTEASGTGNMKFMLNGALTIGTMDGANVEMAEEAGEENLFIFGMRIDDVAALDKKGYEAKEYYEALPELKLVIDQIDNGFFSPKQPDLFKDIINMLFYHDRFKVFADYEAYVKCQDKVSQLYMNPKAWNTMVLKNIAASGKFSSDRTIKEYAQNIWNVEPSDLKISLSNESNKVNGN
The assay is described as follows: Inhibition of human liver glycogen phosphorylase-a assessed as release of inorganic phosphate using glucose-1-phosphate as substrate in presence of glycogen by spectrophotometric method. An outline of the steps:
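Human liver GPa (1 μg/mL) assayed at 30 °C toward glycogen synthesis in 30 mM imidazole/HCl pH 6.8 with 60 mM KCl, 0.6 mM EDTA, 0.6 mM DTT, 0.2% w/v glycogen, no AMP, and varied Glc-1-P and inhibitor. Orthophosphate release was read spectrophotometrically at five time points; kinetic parameters were fitted by non-linear regression.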

Assay [4] in a line: Inhibition of glycogen phosphorylase (unknown origin). Also noted: species or system Homo sapiens.
Assay [5] concerns the target T3, Glycogen phosphorylase, muscle form (Oryctolagus cuniculus) (UniProt P00489).
T3 sequence (whole entry): T1 sequence (P00489 whole entry)
In words: Inhibition of rabbit muscle glycogen phosphorylase-b at 625 uM assessed as release of inorganic phosphate using glucose-1-phosphate as substrate in presence of AMP and glycogen by spectrophotometric method.

This note sets out measurements from ChEMBL document CHEMBL4145546, “A multidisciplinary study of 3-(β-d-glucopyranosyl)-5-substituted-1,2,4-triazole derivatives as glycogen phosphorylase inhibitors: Computation, synthesis, crystallography and kinetics reveal new potent inhibitors” (Eur J Med Chem, 2018).

The source made the active and inactive calls. The rule behind the calls is not given here. Some results are limits rather than exact numbers.

Turning to `NS(=O)(=O)c1ccc(-c2n[nH]c([C@@H]3O[C@H](CO)[C@@H](O)[C@H](O)[C@H]3O)n2)cc1`, in assay [1], the Ki turned out to be 98.2 µM.

As for `O=C(O)c1ccc2cc(-c3n[nH]c([C@@H]4O[C@H](CO)[C@@H](O)[C@H](O)[C@H]4O)n3)ccc2c1`, the Ki was 5.05 µM in assay [1], 0.78 µM in assay [2] and 3.88 µM in assay [3].

Turning to `OC[C@H]1O[C@@H](c2nc(-c3ccc4cc5ccccc5cc4c3)n[nH]2)[C@H](O)[C@@H](O)[C@@H]1O`, the inhibition constant (Ki) in assay [1] came to 20 µM.

Regarding `OC[C@H]1O[C@H](O)[C@H](O)[C@@H](O)[C@@H]1O`, in assay [4], affinity was put at a Ki of […].

For the compound `OC[C@H]1O[C@@H](c2nc(-c3ccc(-c4ccccc4)cc3)n[nH]2)[C@H](O)[C@@H](O)[C@@H]1O`, the inhibitory constant (Ki) in assay [1] was 2.38 µM; in assay [2], 2.09 µM; in assay [3], 2.23 µM.

Regarding `O=C(O)c1ccc(-c2ccc(-c3n[nH]c([C@@H]4O[C@H](CO)[C@@H](O)[C@H](O)[C@H]4O)n3)cc2)cc1`, the inhibitory constant (Ki) in assay [1] stood at 4.42 µM; in assay [2], 0.98 µM; in assay [3] it was 2.67 µM.

In the case of `OC[C@H]1O[C@@H](c2nc(-c3ccc4c(c3)Cc3ccccc3-4)n[nH]2)[C@H](O)[C@@H](O)[C@@H]1O`, the inhibitory constant (Ki) in assay [1] came out at 1.19 µM; in assay [2], 0.84 µM; in assay [3], 2.02 µM.

As to `OC[C@H]1O[C@@H](c2nc(-c3cccc4ccccc34)n[nH]2)[C@H](O)[C@@H](O)[C@@H]1O`, the inhibition constant Ki in assay [1] amounted to 11.5 µM; in assay [2], 3.38 µM; in assay [3], 8.91 µM.

For `CN(C)/C=N/S(=O)(=O)c1ccc(-c2n[nH]c([C@@H]3O[C@H](CO)[C@@H](O)[C@H](O)[C@H]3O)n2)cc1`, the inhibition result in assay [5] was “inactive”.

For `OC[C@H]1O[C@@H](c2nc(-c3ccc4ccc5cccc6ccc3c4c56)n[nH]2)[C@H](O)[C@@H](O)[C@@H]1O`, the Ki in assay [1] is more than 1500 µM.

For the compound `OC[C@H]1O[C@@H](c2nc(-c3cccc(-c4ccccc4)c3)n[nH]2)[C@H](O)[C@@H](O)[C@@H]1O`, the Ki in assay [1] was found to be 68.2 µM.
